Test results reported in ChEMBL document CHEMBL1799920, “Total synthesis and pharmacological characterization of solomonsterol A, a potent marine pregnane-X-receptor agonist endowed with anti-inflammatory activity” (J Med Chem, 2011).
Active and inactive are the calls of the source.

Tests used:
[1] = tested on: Mus musculus; test: Antiinflammatory activity against trinitrobenzenesulfonic acid-induced colitis in human PXR expressing transgenic C57/BL6 mouse assessed as decrease in IL-12p70 protein level in colon at 10 mg/kg, ip qd after 5 days; format: functional, organism-based; parameters: dose 10 mg/kg; conditions: C57Bl/6
[2] = tested on: Mus musculus; test: Antiinflammatory activity against trinitrobenzenesulfonic acid-induced colitis in human PXR expressing transgenic C57/BL6 mouse assessed as decrease in thickness of colon at 10 mg/kg, ip qd administered 3 days before TNBS challenge measured after 7 days; format: functional, organism-based; parameters: dose 10 mg/kg; conditions: C57Bl/6
Outline: (§1)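 Male hPXR mice (human PXR on mouse PXR-null background). Fasted 16 h and lightly anaesthetised with ketamine/xylazine, then given TNBS 0.5 mg/mouse in 50% ethanol intrarectally in 150 μL. Drug was dissolved in DMSO, diluted in 1% methylcellulose and given i.p. once daily for 3 days before TNBS. Vehicle controls received methylcellulose. Mice were sacrificed 4 days after TNBS; n = 6–7 per group.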

[3] = tested on: THP-1; test: Inhibition of NF-kappaB p65 DNA binding activity in LPS-stimulated human THP1 cells at 10 uM after 3 hrs by electrophoretic mobility shift assay; format: cell-based
Outline: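 THP-1 cells were pretreated with compound (10 μM) or vehicle for 3 h, then LPS 1 μg/mL was added for 20 h. Nuclear extracts were incubated with biotinylated NF-κB probe for 20 min at room temperature, run on a 6% native gel and detected by chemiluminescence. Specificity was checked by cold-probe competition and p65 antibody supershift. Three independent experiments.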

[4] = tested on: Mus musculus; test: Antiinflammatory activity against trinitrobenzenesulfonic acid-induced colitis in human PXR expressing transgenic C57/BL6 mouse assessed as increase in IL-10 protein level in colon at 10 mg/kg, ip qd after 5 days by ELISA; format: functional, organism-based; parameters: dose 10 mg/kg; conditions: C57Bl/6; outline: as §1
[5] = tested on: Mus musculus; test: Antiinflammatory activity against trinitrobenzenesulfonic acid-induced colitis in human PXR expressing transgenic C57/BL6 mouse assessed as decrease in MIP-1alpha protein level in colon at 10 mg/kg, ip qd after 5 days; format: functional, organism-based; parameters: dose 10 mg/kg; conditions: C57Bl/6
[6] = tested on: Mus musculus; test: Antiinflammatory activity against trinitrobenzenesulfonic acid-induced colitis in human PXR expressing transgenic C57/BL6 mouse assessed as decrease in occurrence of diarrhea at 10 mg/kg, ip administered on day 1 after TNBS challenge measured after 5 days; format: functional, organism-based; parameters: dose 10 mg/kg; conditions: C57Bl/6
Outline: (§2)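 Therapeutic protocol in male hPXR mice. Colitis was induced with intrarectal TNBS 0.5 mg/mouse in 50% ethanol after a 16 h fast and light ketamine/xylazine anaesthesia. Drug at 10 mg/kg was given once daily from day 1 after TNBS. Mice were sacrificed 5 days after TNBS; n = 4–6 per group.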

[7] = tested on: Mus musculus; test: Antiinflammatory activity against trinitrobenzenesulfonic acid-induced colitis in human PXR expressing transgenic C57/BL6 mouse assessed as decrease in leukocyte infiltration in colon at 10 mg/kg, ip administered on day 1 after TNBS challenge measured after 5 days by microscopically; format: functional, organism-based; parameters: dose 10 mg/kg; conditions: C57Bl/6; outline: as §2
[8] = tested on: Mus musculus; test: Antiinflammatory activity against trinitrobenzenesulfonic acid-induced colitis in human PXR expressing transgenic C57/BL6 mouse assessed as decrease in thickening of colon wall at 10 mg/kg, ip administered on day 1 after TNBS challenge measured after 5 days by microscopically; format: functional, organism-based; parameters: dose 10 mg/kg; conditions: C57Bl/6; outline: as §2
[9] = tested on: Mus musculus; test: Antiinflammatory activity against trinitrobenzenesulfonic acid-induced colitis in human PXR expressing transgenic C57/BL6 mouse assessed as decrease in INF-gamma protein level in colon at 10 mg/kg, ip qd after 5 days; format: functional, organism-based; parameters: dose 10 mg/kg; conditions: C57Bl/6
[10] = tested on: Mus musculus; test: Antiinflammatory activity against trinitrobenzenesulfonic acid-induced colitis in human PXR expressing transgenic C57/BL6 mouse assessed as decrease in TNF-alpha protein level in colon at 10 mg/kg, ip qd after 5 days by ELISA; format: functional, organism-based; parameters: dose 10 mg/kg; conditions: C57Bl/6; outline: as §1
[11] = tested on: Mus musculus; test: Antiinflammatory activity against trinitrobenzenesulfonic acid-induced colitis in human PXR expressing transgenic C57/BL6 mouse assessed as decrease in weight loss at 10 mg/kg, ip administered on day 1 after TNBS challenge measured after 5 days; format: functional, organism-based; parameters: dose 10 mg/kg; conditions: C57Bl/6; outline: as §2

Measured: Activity

C[C@H](CCCOS(=O)(=O)O)[C@H]1CC[C@H]2[C@@H]3CC[C@H]4C[C@H](OS(=O)(=O)O)[C@@H](OS(=O)(=O)O)C[C@]4(C)[C@H]3CC[C@]12C [SOLOMONSTEROL A]
active: all assays above
